The source made the active and inactive calls. The calls are words filed in the database; no cut-off is given here.
What was measured:
[1] = biological target: Acetylcholinesterase (Electrophorus electricus) (UniProt O42275); assay: Inhibition of electric eel AChE at 100 uM using acetylthiocholine iodide as substrate by Ellman's method
[2] = biological target: T1, Cholinesterase (Equus caballus, UniProt P81908); assay: Inhibition of equine BChE using S-butyrylthiocholine chloride as substrate by Ellman's method
Method in brief: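 IC50 values are the mean ± SD of three independent experiments.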

[3] = biological target: Cholinesterase (Equus caballus) (UniProt P81908); assay: Inhibition of equine BChE at 100 uM using S-butyrylthiocholine chloride as substrate by Ellman's method
[4] = Antioxidant activity assessed as ABTS free radical scavenging activity at 100 uM after 1 min by spectrophotometry
[5] = Antioxidant activity assessed as ABTS free radical scavenging activity after 1 min by spectrophotometry
[6] = biological target: T1, Cholinesterase; assay: Mixed-type inhibition of equine BChE using S-butyrylthiocholine chloride as substrate assessed as free enzyme by Lineweaver-Burk reciprocal plot method
[7] = biological target: T1, Cholinesterase; assay: Mixed-type inhibition of equine BChE using S-butyrylthiocholine chloride as substrate assessed as enzyme-substrate complex by Lineweaver-Burk reciprocal plot method
[8] = Cytotoxicity against mouse NSC-34 cells assessed as cell viability after 48 hrs by MTS assay; type: cell-based; conditions: nsc-34, 48 h

Sequence of Acetylcholinesterase (Electrophorus electricus) (O42275 24-633 limits assumed): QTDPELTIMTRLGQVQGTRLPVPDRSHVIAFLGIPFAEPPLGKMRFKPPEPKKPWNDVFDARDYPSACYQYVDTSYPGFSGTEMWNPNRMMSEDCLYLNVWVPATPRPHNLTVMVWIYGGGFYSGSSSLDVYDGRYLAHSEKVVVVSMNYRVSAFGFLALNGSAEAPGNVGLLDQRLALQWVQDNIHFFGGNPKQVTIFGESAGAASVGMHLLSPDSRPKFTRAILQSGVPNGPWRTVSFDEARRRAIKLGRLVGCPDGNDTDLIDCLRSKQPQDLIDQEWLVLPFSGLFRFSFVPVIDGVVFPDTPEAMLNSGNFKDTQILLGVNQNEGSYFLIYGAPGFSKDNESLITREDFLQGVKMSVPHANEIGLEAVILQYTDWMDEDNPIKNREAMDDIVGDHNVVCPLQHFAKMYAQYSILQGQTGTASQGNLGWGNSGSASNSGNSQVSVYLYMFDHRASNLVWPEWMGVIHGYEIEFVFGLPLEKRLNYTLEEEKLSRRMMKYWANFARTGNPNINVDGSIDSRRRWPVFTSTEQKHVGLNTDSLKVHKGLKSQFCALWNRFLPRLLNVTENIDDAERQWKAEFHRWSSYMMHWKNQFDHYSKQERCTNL
Sequence of Cholinesterase (Equus caballus) (P81908 whole entry): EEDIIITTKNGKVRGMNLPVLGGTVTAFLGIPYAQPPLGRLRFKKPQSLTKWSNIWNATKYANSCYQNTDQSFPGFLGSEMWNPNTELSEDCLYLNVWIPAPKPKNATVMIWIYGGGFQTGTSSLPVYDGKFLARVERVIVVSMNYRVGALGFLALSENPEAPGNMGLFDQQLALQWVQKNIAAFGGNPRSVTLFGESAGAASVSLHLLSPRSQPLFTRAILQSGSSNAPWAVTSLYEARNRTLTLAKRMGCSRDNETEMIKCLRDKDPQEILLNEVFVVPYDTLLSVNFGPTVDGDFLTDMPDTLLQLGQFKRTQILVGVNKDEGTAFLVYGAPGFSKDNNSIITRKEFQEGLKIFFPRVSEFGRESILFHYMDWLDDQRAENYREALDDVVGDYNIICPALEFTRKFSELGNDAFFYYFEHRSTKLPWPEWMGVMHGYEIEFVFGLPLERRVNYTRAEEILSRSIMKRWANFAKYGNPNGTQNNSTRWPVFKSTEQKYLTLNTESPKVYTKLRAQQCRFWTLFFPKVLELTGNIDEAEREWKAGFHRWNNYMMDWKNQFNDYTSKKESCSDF
T1 sequence (P81908 whole entry): as above

SMILES	inhibition [1]	IC50 [2]	inhibition [3]	INH [4]	IC50 ([5]; ABTS free radical)	Ki [6]	Ki [7]	Activity [8]	IC50 [5]
c1ccc(-c2cc3ccccc3o2)cc1	inactive	> 100 µM	6%	–	–	–	–	–	–
COc1ccc(-c2cc3cccc(Cl)c3o2)cc1	–	> 100 µM	5%	–	–	–	–	–	–
Oc1ccc(-c2cc3cccc(Br)c3o2)cc1	–	82.5 µM	54%	53%	93.6 µM	–	–	–	–
Oc1ccc(-c2cc3cc(Cl)ccc3o2)cc1	–	> 100 µM	15%	15%	–	–	–	–	–
Cc1cccc2cc(-c3ccc(O)cc3)oc12	–	77 µM	58%	72%	53.5 µM	–	–	–	–
Oc1ccc(-c2cc3ccccc3o2)cc1	inactive	> 100 µM	inactive	24%	–	–	–	–	–
Oc1ccc(-c2cc3cc(Br)ccc3o2)cc1	–	> 100 µM	16.6%	15%	–	–	–	–	–
Oc1ccc(-c2cc3cccc(Cl)c3o2)cc1	–	30.3 µM	77%	62.4%	–	5 µM	87.4 µM	Non-toxic	67.6 µM
Cc1c(C)c2c(c(C)c1O)CCC(C)(C(=O)O)O2 (stereo unspecified) [TROLOX]	–	–	–	–	13 µM	–	–	–	–
Brc1cccc2cc(-c3ccccc3)oc12	4%	> 100 µM	12%	–	–	–	–	–	–
Cc1ccc2oc(-c3ccc(O)cc3)cc2c1	4.8%	> 100 µM	19%	31%	–	–	–	–	–
COc1ccc(-c2cc3ccccc3o2)cc1	inactive	> 100 µM	inactive	–	–	–	–	–	–
